Reference: ChEMBL document CHEMBL1123067, “Evaluation of the brain-specific delivery of radioiodinated (iodophenyl)alkyl-substituted amines coupled to a dihydropyridine carrier” (J Med Chem, 1985)
One block for each compound: values may come before it.

Tests used:
Type in all cases: ADME, organism-based
[1] = system: Rattus norvegicus; assay: Distribution of radioactivity in kidney tissues of Sprague-Dawley rats after 15 min injecton by intravenously; 1.12-2.04; details: in vivo, iv, 0.25 h
[2] = system: Rattus norvegicus; assay: Distribution of radioactivity in liver tissues of Sprague-Dawley rats after 5 min injecton by intravenously; 6.76-10.44; details: in vivo, iv
[3] = system: Rattus norvegicus; assay: Distribution of radioactivity in liver tissues of Sprague-Dawley rats after 60 min injecton by intravenously; 0.75-1.14; details: in vivo, iv, 1 h
[4] = system: Rattus norvegicus; assay: Distribution of radioactivity in kidney tissues of Sprague-Dawley rats after 5 min injecton by intravenously; 13.02-19.07; details: in vivo, iv
[5] = system: Rattus norvegicus; assay: Distribution of radioactivity in kidney tissues of Sprague-Dawley rats after 60 min injecton by intravenously; 0.48-0.72; details: in vivo, iv, 1 h
[6] = system: Rattus norvegicus; assay: Distribution of radioactivity in liver tissues of Sprague-Dawley rats after 15 min injecton by intravenously; 4.01-4.81; details: in vivo, iv, 0.25 h
[7] = system: Rattus norvegicus; assay: Distribution of radioactivity in lung tissues of Sprague-Dawley rats after 15 min injecton by intravenously; 0.4-0.54; details: in vivo, iv, 0.25 h
[8] = system: Rattus norvegicus; assay: Distribution of radioactivity in lung tissues of Sprague-Dawley rats after 5 min injecton by intravenously; 0.47-0.56; details: in vivo, iv
[9] = system: Rattus norvegicus; assay: Distribution of radioactivity in lung tissues of Sprague-Dawley rats after 60 min injecton by intravenously; 0.3-0.36; details: in vivo, iv, 1 h
[10] = system: Rattus norvegicus; assay: Distribution of radioactivity in brain tissues of Sprague-Dawley rats after 60 min injecton by intravenously; 0.02-0.03; details: in vivo, iv, 1 h
Outline: (§1)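 Female Sprague-Dawley rats, 10–12 weeks old (170–200 g), fed ad libitum. The ¹²⁵I-labelled agent was dissolved in minimal Me2SO, diluted with saline to a final 20% Me2SO, filtered (0.22 μm), and injected into a lateral tail vein under ether anaesthesia. Tissues were counted against samples of the injected solution and expressed as % injected dose/g (mean, range). Brain/blood ratio is from the means.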

[11] = system: Rattus norvegicus; assay: Distribution of radioactivity in heart tissues of Sprague-Dawley rats after 60 min injecton by intravenously; 0.19-0.23; details: in vivo, iv, 1 h
[12] = system: Rattus norvegicus; assay: Distribution of radioactivity in blood tissues of Sprague-Dawley rats after 60 min injecton by intravenously; 0.25-0.32; details: in vivo, iv, 1 h; outline: as §1
[13] = system: Rattus norvegicus; assay: Distribution of radioactivity in brain tissues of Sprague-Dawley rats after 15 min injecton by intravenously; 0.03-0.03; details: in vivo, iv, 0.25 h; outline: as §1
[14] = system: Rattus norvegicus; assay: Distribution of radioactivity in heart tissues of Sprague-Dawley rats after 15 min injecton by intravenously; 0.24-0.28; details: in vivo, iv, 0.25 h; outline: as §1
[15] = system: Rattus norvegicus; assay: Distribution of radioactivity in blood tissues of Sprague-Dawley rats after 15 min injecton by intravenously; 0.35-0.37; details: in vivo, iv, 0.25 h; outline: as §1
[16] = system: Rattus norvegicus; assay: Distribution of radioactivity in blood tissues of Sprague-Dawley rats after 5 min injecton by intravenously; 0.34-0.48; details: in vivo, iv; outline: as §1
[17] = system: Rattus norvegicus; assay: Distribution of radioactivity in heart tissues of Sprague-Dawley rats after 5 min injecton by intravenously; 0.24-0.29; details: in vivo, iv
[18] = system: Rattus norvegicus; assay: Distribution of radioactivity in brain tissues of Sprague-Dawley rats after 5 min injecton by intravenously; 0.02-0.03; details: in vivo, iv; outline: as §1
[19] = system: Rattus norvegicus; assay: Distribution of radioactivity in kidney tissues of Sprague-Dawley rats after 15 min injecton by intravenously; 1.59-2.03; details: in vivo, iv, 0.25 h
[20] = system: Rattus norvegicus; assay: Distribution of radioactivity in liver tissues of Sprague-Dawley rats after 30 min injecton by intravenously; 1.57-1.66; details: in vivo, iv, 0.5 h
[21] = system: Rattus norvegicus; assay: Distribution of radioactivity in liver tissues of Sprague-Dawley rats after 5 min injecton by intravenously; 0.73-1.45; details: in vivo, iv
[22] = system: Rattus norvegicus; assay: Distribution of radioactivity in liver tissues of Sprague-Dawley rats after 60 min injecton by intravenously; 1.36-1.74; details: in vivo, iv, 1 h
[23] = system: Rattus norvegicus; assay: Distribution of radioactivity in kidney tissues of Sprague-Dawley rats after 30 min injecton by intravenously; 1.67-2.11; details: in vivo, iv, 0.5 h
[24] = system: Rattus norvegicus; assay: Distribution of radioactivity in kidney tissues of Sprague-Dawley rats after 5 min injecton by intravenously; 0.62-1.13; details: in vivo, iv
[25] = system: Rattus norvegicus; assay: Distribution of radioactivity in kidney tissues of Sprague-Dawley rats after 60 min injecton by intravenously; 0.99-1.24; details: in vivo, iv, 1 h
[26] = system: Rattus norvegicus; assay: Distribution of radioactivity in liver tissues of Sprague-Dawley rats after 15 min injecton by intravenously; 1.37-1.74; details: in vivo, iv, 0.25 h
[27] = system: Rattus norvegicus; assay: Distribution of radioactivity in lung tissues of Sprague-Dawley rats after 15 min injecton by intravenously; 0.77-0.86; details: in vivo, iv, 0.25 h
[28] = system: Rattus norvegicus; assay: Distribution of radioactivity in lung tissues of Sprague-Dawley rats after 30 min injecton by intravenously; 0.6-0.66; details: in vivo, iv, 0.5 h
[29] = system: Rattus norvegicus; assay: Distribution of radioactivity in lung tissues of Sprague-Dawley rats after 60 min injecton by intravenously; 0.36-0.44; details: in vivo, iv, 1 h
[30] = system: Rattus norvegicus; assay: Distribution of radioactivity in brain tissues of Sprague-Dawley rats after 5 min injecton by intravenously; 0.35-0.72; details: in vivo, iv; outline: as §1
[31] = system: Rattus norvegicus; assay: Distribution of radioactivity in brain tissues of Sprague-Dawley rats after 60 min injecton by intravenously; 0.05-0.06; details: in vivo, iv, 1 h; outline: as §1
[32] = system: Rattus norvegicus; assay: Distribution of radioactivity in heart tissues of Sprague-Dawley rats after 60 min injecton by intravenously; 0.22-0.29; details: in vivo, iv, 1 h
[33] = system: Rattus norvegicus; assay: Distribution of radioactivity in blood tissues of Sprague-Dawley rats after 60 min injecton by intravenously; 0.49-0.58; details: in vivo, iv, 1 h; outline: as §1
[34] = system: Rattus norvegicus; assay: Distribution of radioactivity in brain tissues of Sprague-Dawley rats after 15 min injecton by intravenously; 0.34-0.5; details: in vivo, iv, 0.25 h; outline: as §1
[35] = system: Rattus norvegicus; assay: Distribution of radioactivity in heart tissues of Sprague-Dawley rats after 15 min injecton by intravenously; 0.52-0.62; details: in vivo, iv, 0.25 h; outline: as §1
[36] = system: Rattus norvegicus; assay: Distribution of radioactivity in heart tissues of Sprague-Dawley rats after 30 min injecton by intravenously; 0.36-0.42; details: in vivo, iv, 0.5 h; outline: as §1
[37] = system: Rattus norvegicus; assay: Distribution of radioactivity in blood tissues of Sprague-Dawley rats after 15 min injecton by intravenously; 0.95-1.06; details: in vivo, iv, 0.25 h; outline: as §1
[38] = system: Rattus norvegicus; assay: Distribution of radioactivity in blood tissues of Sprague-Dawley rats after 30 min injecton by intravenously; 0.69-0.84; details: in vivo, iv, 0.5 h; outline: as §1
[39] = system: Rattus norvegicus; assay: Distribution of radioactivity in blood tissues of Sprague-Dawley rats after 5 min injecton by intravenously; 0.58-1.17; details: in vivo, iv; outline: as §1
[40] = system: Rattus norvegicus; assay: Distribution of radioactivity in heart tissues of Sprague-Dawley rats after 5 min injecton by intravenously; 0.39-0.74; details: in vivo, iv
[41] = system: Rattus norvegicus; assay: Distribution of radioactivity in brain tissues of Sprague-Dawley rats after 30 min injecton by intravenously; 0.18-0.36; details: in vivo, iv, 0.5 h; outline: as §1
[42] = system: Rattus norvegicus; assay: Distribution of radioactivity in lung tissues of Sprague-Dawley rats after 5 min injecton by intravenously; 0.54-1.07; details: in vivo, iv

Distribution [1]: 1.46%
Distribution [2]: 8.03%
Distribution [3]: 0.93%
Distribution [4]: 16.46%
Distribution [5]: 0.56%
Distribution [6]: 4.33%
Distribution [7]: 0.47%
Distribution [8]: 0.47%
Distribution [9]: 0.32%
Distribution [10]: 0.02%
Distribution [11]: 0.2%
Distribution [12]: 0.27%
Distribution [13]: 0.03%
Distribution [14]: 0.26%
Distribution [15]: 0.36%
Distribution [16]: 0.39%
Distribution [17]: 0.25%
Distribution [18]: 0.03%
Compound: C[n+]1cccc(C(=O)NCCc2ccc([125I])cc2)c1

Distribution [19]: 1.81%
Distribution [20]: 1.6%
Distribution [21]: 1.16%
Distribution [22]: 1.6%
Distribution [23]: 1.8%
Distribution [24]: 0.97%
Distribution [25]: 1.12%
Distribution [26]: 1.57%
Distribution [27]: 0.81%
Distribution [28]: 0.62%
Distribution [29]: 0.39%
Distribution [30]: 0.58%
Distribution [31]: 0.06%
Distribution [32]: 0.24%
Distribution [33]: 0.54%
Distribution [34]: 0.43%
Distribution [35]: 0.57%
Distribution [36]: 0.39%
Distribution [37]: 0.99%
Distribution [38]: 0.77%
Distribution [39]: 0.94%
Distribution [40]: 0.63%
Distribution [41]: 0.27%
Distribution [42]: 0.86%
Compound: Nc1ccc([125I])cc1
